For 44 compounds, IC50 and inhibition results are on record in PubChem BioAssay AID624175 (Southern Research Specialized Biocontainment Screening …, 2012).

Each structure is given as a SMILES string. Calls of active or inactive are those of the source.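 Rule for the calls: active = inhibition of 30% or more at any tested concentration; inactive = the rest.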

By IC50 is commonly meant the concentration that gives 50% inhibition.

The target of the first assay is Leucine aminopeptidase (Plasmodium falciparum (isolate 3D7)) (UniProt Q8IL11). As to the kind of experiment: PFM17LAP inhibitors, dose response, selectivity assay for PFM18AAP inhibitor project, biochemical, QFRET, H-Leu-NHMec substrate, set 3 (AID 624175). Conditions: recombinant PfM17LAP, H-Leu-NHMec fluorogenic cleavage. An outline of the steps: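 Detection: fluorescence of released NHMec, excitation 370 nm, emission 460 nm; System: recombinant PfM17LAP enzyme; Dosing: 10-point twofold dilution series, 100 down to 0.2 µM, 2% DMSO; Replication: each concentration tested in triplicate; Read-out: % inhibition and fitted IC50; Schedule: enzyme reaction of 90 min at room temperature.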
Sequence of Leucine aminopeptidase (Plasmodium falciparum (isolate 3D7)) (Q8IL11 whole entry, looked up): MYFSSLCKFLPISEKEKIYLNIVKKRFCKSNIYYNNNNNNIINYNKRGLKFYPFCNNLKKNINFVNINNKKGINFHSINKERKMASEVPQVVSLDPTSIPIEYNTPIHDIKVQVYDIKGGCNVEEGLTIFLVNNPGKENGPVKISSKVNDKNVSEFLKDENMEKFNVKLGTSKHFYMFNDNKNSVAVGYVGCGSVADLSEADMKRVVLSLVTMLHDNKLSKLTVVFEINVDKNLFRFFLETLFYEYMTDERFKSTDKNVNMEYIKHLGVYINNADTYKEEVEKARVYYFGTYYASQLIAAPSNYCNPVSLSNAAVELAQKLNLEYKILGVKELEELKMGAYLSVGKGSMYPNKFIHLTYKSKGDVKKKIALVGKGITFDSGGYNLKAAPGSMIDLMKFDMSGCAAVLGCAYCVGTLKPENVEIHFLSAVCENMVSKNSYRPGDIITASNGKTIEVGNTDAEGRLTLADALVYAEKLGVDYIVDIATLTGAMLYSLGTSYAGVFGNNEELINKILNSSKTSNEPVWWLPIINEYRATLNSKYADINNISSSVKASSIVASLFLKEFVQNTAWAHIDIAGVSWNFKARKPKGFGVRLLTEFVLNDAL
Take `Cc1cccc2c(N(C)CCc3ccc(O)c(O)c3)ccnc12`: the IC50 is 55.1 µM.
Still for that read-out and setting: the figure for `CN(CCCc1ccc(O)c(O)c1)c1ccnc2ccccc12` is 57.6 µM.
For `CN(CCc1ccc(O)c(O)c1)c1ccnc2cc(Cl)ccc12`, the concentration for half-maximal inhibition (IC50) is 44 µM.
The same measure, in the same setting: the figure for `Oc1ccc(CCNc2ccnc3cc(Cl)ccc23)cc1O` is 73.4 µM; for `CC(C)(CNc1ccnc2ccccc12)c1ccc(O)c(O)c1` it is 101 µM; for `CC(Cc1ccc(O)c(O)c1)Nc1ccnc2ccccc12` (centres undefined) it is 76.5 µM.
`Cc1cc(N(C)CCc2ccc(O)c(O)c2)c2ccccc2n1`: the IC50 was 47.4 µM.
Consider `Oc1ccc(C2CCN(c3ccnc4ccccc34)CC2)cc1O`, for which the IC50 was 38.4 µM.
On the same count and under the same terms, the figure for `Oc1ccc(CCNc2ccnc3c(F)cccc23)cc1O` is 35.7 µM.
Still for that read-out and setting: the figure for `Oc1ccc(C2CCCN(c3ccnc4ccccc34)C2)cc1O` (centres undefined) is 53.2 µM; for `Cc1cccc2c(NCCc3ccc(O)c(O)c3)ccnc12` it is 65.3 µM.
On the same count and under the same terms, next, `Oc1ccc(C2CCN(c3ccnc4ccccc34)C2)cc1O` (centres undefined): 30.3 µM; `Oc1ccc(CCCNc2c3c(nc4ccccc24)CCCC3)cc1O`: 56 µM; `CN(CCc1ccc(O)c(O)c1)c1ccnc2c(F)cccc12`: 34.6 µM.
Regarding `Oc1cccc(CCNc2ccnc3ccccc23)c1O`, the IC50 was 35.3 µM.
Same read-out and setting: the figure for `CN(CCc1ccc(O)c(O)c1)c1ncnc2ccccc12` is 30.4 µM.

Staying with this assay, now noted: recombinant PfM17LAP, H-Leu-NHMec fluorogenic cleavage; at 50 µM (top of the series).
Regarding `CCN(CC)Cc1cc(Nc2ccnc3cc(Cl)ccc23)ccc1O`, the inhibition entry was “inactive”.

The same assay, now with this note: recombinant PfM17LAP, H-Leu-NHMec fluorogenic cleavage; at 100 µM (top of the series).
In the case of `COc1cc(Br)c(CCNc2c3c(nc4ccccc24)CCCC3)cc1OC`, the inhibition entry is “inactive”.
Take `COc1ccc(CCN(C)c2ccnc3c(F)cccc23)cc1OC`: the inhibition entry is “inactive”.
Regarding `COc1ccc(C2CCN(c3ccnc4ccccc34)CC2)cc1OC`, the inhibition entry is “inactive”.
The same measure, in the same setting: next, `COc1ccc(CCN(C)c2ccnc3c(C)cccc23)cc1OC`: “inactive”; `COc1ccc(CCCNc2c3c(nc4ccccc24)CCCC3)cc1OC`: “inactive”.
Same read-out and setting: next, `COc1ccc(CCNc2ccnc3c(C)cccc23)cc1OC`: “inactive”; `COc1ccc(CCNc2ncnc3ccccc23)cc1OC`: “inactive”; `COc1ccc(CCNc2ccnc3cc(Cl)ccc23)cc1OC`: “inactive”.
The same measure, in the same setting: the entry for `COc1ccc(CCNc2cc(C)nc3ccccc23)cc1OC` is “inactive”; for `COc1ccc(CCN(C)c2ncnc3ccccc23)cc1OC` it is “inactive”; for `COc1cc(Br)c(CCNc2c3ccccc3nc3ccccc23)cc1OC` it is “inactive”.
Regarding `CN(CCCc1ccc(O)c(O)c1)c1c2ccccc2nc2ccccc12`, the inhibition result was “inactive”.
The same measure, in the same setting: the entry for `COc1ccc(CCNC(=O)c2cc(C)ccc2N)cc1OC` is “inactive”.
On the same count and under the same terms, next, `CCOc1ccc2nccc(NCCc3ccc(OC)c(OC)c3)c2c1`: “inactive”.
Turning to `COc1ccc(CCN(C)c2cc(C)nc3ccccc23)cc1OC`, the inhibition result was “inactive”.
On the same count and under the same terms, next, `COc1ccc(CCNc2c3c(nc4ccc(C)cc24)CCCC3)cc1OC`: “inactive”.
On the same count and under the same terms, the entry for `COc1ccc(CCNc2ccnc3c(F)cccc23)cc1OC` is “inactive”.
Same read-out and setting: next, `CN(CCc1ccc(O)c(O)c1)c1c2ccccc2nc2ccccc12`: “inactive”; `COc1ccc(C2CCN(c3ccnc4ccccc34)C2)cc1OC` (centres undefined): “inactive”.
As for `COc1ccc(CCN(C)c2ccnc3cc(Cl)ccc23)cc1OC`, the inhibition entry was “inactive”.
Still for that read-out and setting: next, `CCN(CCc1ccc(OC)c(OC)c1)c1c2ccccc2nc2ccccc12`: “inactive”.
Still for that read-out and setting: next, `COc1ccc(CCCN(C)c2c3ccccc3nc3ccccc23)cc1OC`: “inactive”.
Still for that read-out and setting: the entry for `Clc1c2c(nc3ccccc13)CCCC2` is “inactive”; for `COc1ccc(CCN(C)c2c3ccccc3nc3ccccc23)cc1OC` it is “inactive”.
As for `Nc1c2ccccc2nc2ccccc12`, the inhibition entry was “inactive”.
For the compound `COc1cc(Br)c(CCNc2ccnc3ccccc23)cc1OC`, the inhibition entry was “inactive”.
In the case of `CCOc1ccc2nccc(N(C)CCc3ccc(OC)c(OC)c3)c2c1`, the inhibition result was “inactive”.
